The test system of assay [1] is Escherichia coli. The experiment in a line: Inhibitory activity against accumulation of [14C]-labeled Linezolid within wild-type Escherichia coli K12 cells. It is filed as functional, cell-based. Conditions: K-12, K12. The essentials: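 E. coli K12 grown at 37 °C in LB + 0.2% glucose, rinsed twice, resuspended to OD530 8.0 in 50 mM KPO4 pH 7.0, 1 mM MgSO4, 0.2% glucose. Preincubated 10 min at 37 °C, inhibitor added for 30 min, then 14C-linezolid (30 µM final) 15 min. Cells spun through an oil cushion and scintillation counted. IC50 is half-maximal accumulation relative to 100 µM CCCP control.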

The subject of assay [2] is Escherichia coli. Kind of assay: Antibacterial activity against Escherichia coli strain ATCC 25922. It is filed as functional.
Another assay concerns Staphylococcus aureus. Kind of assay: Antibacterial activity against Staphylococcus aureus strain ATCC 29213. In kind it is functional.

Values after ≈ are worked out from the molar mass of the structure shown. Residues, ends and D or L forms follow the SMILES beside them. *: point of attachment. βNA = c1ccc2cc(N*)ccc2c1

The compound `COc1ccccc1-c1ccc(CCC2CCCNC2)c(Cl)c1` (configuration not stated) showed an IC50 in the assay with Escherichia coli [1] of more than 900 µM. Besides, the MIC was 64 µg/mL (≈ 194 µM) in the assay with Escherichia coli [2] and 32 µg/mL (≈ 97 µM) with Staphylococcus aureus.

The compound `N#Cc1ccc(CCC2CCCNC2)cc1` (configuration not stated) yielded an IC50 with Escherichia coli [1] of more than 900 µM. Also, the MIC with Escherichia coli [2] and with Staphylococcus aureus was more than 128 µg/mL throughout.

In the assay on Escherichia coli [1], `N=C(N)NCCC[C@H](NC(=O)[C@@H](N)Cc1ccccc1)C(=O)Nc1ccc2ccccc2c1` [PABETAN] (H-Phe-Arg-βNA) returned an IC50 of 730 µM. In addition, it took 256 µg/mL (≈ 573 µM) to inhibit growth with Escherichia coli [2] (MIC).

On to `Cl.FC1=C(Cc2cc(Br)ccc2Cl)CNCC1`, for which the IC50 in the assay on Escherichia coli [1] was 480 µM. Further, the MIC against Escherichia coli [2] is 128 µg/mL; in the assay with Staphylococcus aureus it was more than 128 µg/mL.

In the case of `Clc1cccc(Cl)c1CCC1CCCNC1` (configuration not stated), the IC50 in the assay with Escherichia coli [1] was found to be 290 µM. In addition, the MIC with Escherichia coli [2] and with Staphylococcus aureus was more than 128 µg/mL in each case.

In turn, `Clc1ccc(CCC2CCCNC2)cc1Cl` (configuration not stated) showed an IC50 with Escherichia coli [1] of 200 µM. The MIC against Escherichia coli [2] and against Staphylococcus aureus was 128 µg/mL (≈ 496 µM) throughout.

`Cc1ccc(C)c(CCC2CCCNC2)c1` (configuration not stated) registered an IC50 with Escherichia coli [1] of more than 900 µM. For the same compound, the MIC against Escherichia coli [2] and with Staphylococcus aureus was more than 128 µg/mL in each case.

Regarding `Clc1ccc(Cl)c(CCC2CCCNC2)c1` (configuration not stated), it took 195 µM to reach half-maximal inhibition in the assay on Escherichia coli [1] (IC50). In addition, the MIC is 128 µg/mL (≈ 496 µM) against Escherichia coli [2] and 64 µg/mL (≈ 248 µM) with Staphylococcus aureus.

As to `Cl.F[C@H]1CCNC[C@@H]1Cc1cc(Br)ccc1Cl`, the IC50 in the assay with Escherichia coli [1] was more than 900 µM. Besides, the MIC is 256 µg/mL against Escherichia coli [2] and more than 125 µg/mL with Staphylococcus aureus.

In the assay on Escherichia coli [1], `CCOc1ccc(CCC2CCCNC2)cc1` (configuration not stated) came in with an IC50 of more than 900 µM. In addition, the MIC in the assay on Escherichia coli [2] and against Staphylococcus aureus was more than 128 µg/mL in each case.

Take `c1ccc(CCC2CCCNC2)cc1` (configuration not stated): in the assay with Escherichia coli [1], the IC50 is more than 900 µM. For the same compound, the MIC against Escherichia coli [2] and with Staphylococcus aureus was more than 128 µg/mL each time.

As for `FC(F)(F)c1cc(CCC2CCCNC2)cc(C(F)(F)F)c1` (configuration not stated), in the assay on Escherichia coli [1], the IC50 was 300 µM. Moreover, the MIC in the assay on Escherichia coli [2] and in the assay on Staphylococcus aureus was 64 µg/mL (≈ 197 µM) each time.

Compound `Cl.Clc1ccc(Br)cc1/C=C/C1CCCNC1` (configuration not stated) had an IC50 in the assay on Escherichia coli [1] of 140 µM. Also, the figures for the MIC against Escherichia coli [2] and with Staphylococcus aureus were 64 µg/mL and 32 µg/mL, respectively.

For `Cl.O=C1CCNCC1Cc1cc(Br)ccc1Cl` (configuration not stated), in the assay on Escherichia coli [1], the IC50 was more than 900 µM. Also, the MIC was more than 256 µg/mL in the assay on Escherichia coli [2] and more than 128 µg/mL with Staphylococcus aureus.

In the assay with Escherichia coli [1], `Cl.Clc1ccc(Br)cc1CC1=CCCNC1` gave an IC50 of 600 µM. Moreover, the results for the MIC in the assay on Escherichia coli [2] and against Staphylococcus aureus were 256 µg/mL and 128 µg/mL, respectively.

`F[C@H]1CCNC[C@@H]1CCCc1cc(Br)ccc1Cl` gave an IC50 in the assay with Escherichia coli [1] of 400 µM.

For the compound `Cl.F[C@@H]1CCNC[C@H]1CCc1cc(Br)ccc1Cl`, the IC50 in the assay with Escherichia coli [1] stood at 90 µM. In addition, the MIC with Escherichia coli [2] and in the assay on Staphylococcus aureus was 64 µg/mL throughout.

`Cl.O[C@H]1CCNC[C@@H]1Cc1cc(Br)ccc1Cl` came in with an IC50 with Escherichia coli [1] of more than 900 µM. The MIC with Escherichia coli [2] was more than 256 µg/mL; against Staphylococcus aureus, more than 128 µg/mL.

In the assay with Escherichia coli [1], `Cl.Clc1ccc(Br)cc1CCC1CCCNC1` (configuration not stated) showed an IC50 of 185 µM. In addition, the MIC with Escherichia coli [2] came to 128 µg/mL; in the assay with Staphylococcus aureus, 64 µg/mL.

In the assay on Escherichia coli [1], `Cl.OC1CCNC[C@@H]1Cc1cc(Br)ccc1Cl` (some centres not stated) showed an IC50 of more than 900 µM. In addition, the MIC in the assay on Escherichia coli [2] is more than 256 µg/mL; in the assay with Staphylococcus aureus, more than 128 µg/mL.

In general, IC50 refers to the concentration that gives 50% inhibition. Higher therefore signals a need for much substance. As usually defined, the MIC is the least concentration at which growth counts as inhibited. A low value points to greater potency.

The record behind these values is ChEMBL document CHEMBL1134147, “3-Arylpiperidines as potentiators of existing antibacterial agents” (Bioorg Med Chem Lett, 2001).
